Hits are enriched below; roughly 2.9% of the tested compounds scored in any of these assays.
M18AAP inhibitor = PfM18AAP inhibitors, malaria aminopeptidase, primary screen, biochemical, QFRET, recombinant enzyme; M18 aspartyl aminopeptidase (Plasmodium falciparum 3D7); H-Glu-NHMec fluorogenic cleavage; inhibition, % at 7.35 µM; 290,000 compounds, 1.2% hits; AID 1822, 2009;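 active means inhibition above the campaign mean inhibition over all tested compounds plus 3 SD, cut at about 28% in these data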
RBBP9 inhibitor = human RBBP9 inhibitors, primary screen, biochemical, fluorescence polarization, FP-Rh probe, HTS; recombinant RBBP9; AID 1515, 2009; Serine hydrolase RBBP9 (Homo sapiens), O75884; 220,000 compounds, 0.2% hits; inhibition, % at 7.94 µM;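 active means inhibition above the campaign mean of all tested compounds plus 3 SD, cut at about 14% in these data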
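Test system – recombinant human RBBP9 · Input – RBBP9 2.5 µM in dispensing solution, pre-mixing · Medium – Tris buffer pH 8.0, NaCl, Pluronic · Schedule – preincubation 30 min plus labeling 45 min at 25 °C · Measured by – fluorescence polarization · Measure – % inhibition · Controls – DMSO and no-protein wells · Replicates – one well per compound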
RanGTP-Imp inh = inhibitors of RanGTP-importin-beta interaction, primary screen, biochemical, FRET, CFP-Ran, YFP-importin-beta, homogeneous; Ran GTPase (GTP-bound) - importin-beta complex; inhibition, % (no concentration beside the values); 300,000 compounds, 1.1% hits; cell-free CFP-Ran/YFP-importin-beta FRET ratio;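 active means more than half of the replicate wells show a fall in the fluorescence ratio signal beyond about 16%, limit read from the data, passing the limit was not always enough; inconclusive means exactly half of the replicate wells pass the set limit; inactive means fewer than half of replicates pass the limit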
Runt-CBFb FRET = inhibitors of RUNX1 Runt–CBFb binding, primary screen, biochemical, FRET, Cerulean-Runt, Venus-CBFb, uHTS; Runt-related transcription factor 1 (Homo sapiens) + Core-binding factor subunit beta …; Cerulean-Runt/Venus-CBFb FRET ratio 530/480, 1 h; inhibition, % at 20 µM; 220,000 compounds, 0.46% hits; AID 1496, 2009;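 active means inhibition over about 50% at 20 µM in the single-dose screen, limit read from the data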
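Schedule: protein complex preformed 1 h, compound exposure 1 h, room temperature, dark; test system: Cerulean-labeled Runt domain protein; amount: 100 nM per protein; buffer or medium: Tris 50 mM pH 7.5, KCl, K2SO4, 0.01% BSA; read-out: loss of energy transfer signal; detection: FRET fluorescence; controls: 5 µM unlabeled CBFb as full-inhibition high control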
Hck-Nef inh = inhibitors of Nef-activated human Hck kinase, primary screen, biochemical, Z-Lyte FRET, 384-well, Hck-YEEI | Tyrosine-protein kinase HCK (Homo sapiens), P08631 | Recombinant Hck-YEEI plus Nef, Z-Lyte FRET kinase assay | inhibition, % at 20 µM | 220,000 compounds, 0.68% hits | AID 463187, 2010;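 active means Hck-Nef kinase inhibition above about 50%, limit read from the data; inactive means inhibition below that limit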
Target sequence (P08631 whole entry, looked up): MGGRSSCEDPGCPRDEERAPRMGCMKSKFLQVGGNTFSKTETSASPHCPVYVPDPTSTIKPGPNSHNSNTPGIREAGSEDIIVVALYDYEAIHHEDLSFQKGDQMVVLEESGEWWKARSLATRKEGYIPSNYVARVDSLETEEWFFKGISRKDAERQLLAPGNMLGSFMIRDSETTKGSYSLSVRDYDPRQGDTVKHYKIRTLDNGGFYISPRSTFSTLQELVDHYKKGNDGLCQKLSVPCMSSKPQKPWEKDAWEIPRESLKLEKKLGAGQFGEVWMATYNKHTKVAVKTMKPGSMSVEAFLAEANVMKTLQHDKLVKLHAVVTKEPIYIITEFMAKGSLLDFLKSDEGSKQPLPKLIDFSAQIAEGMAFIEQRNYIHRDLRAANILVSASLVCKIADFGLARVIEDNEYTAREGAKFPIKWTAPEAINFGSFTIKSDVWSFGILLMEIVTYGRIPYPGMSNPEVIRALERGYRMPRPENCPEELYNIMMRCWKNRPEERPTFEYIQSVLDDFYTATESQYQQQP
Runt-SMMHC FRET = inhibitors of RUNX1 Runt–CBFb-SMMHC binding, primary screen, biochemical, FRET, Cerulean-Runt, Venus-CBFb-SMMHC, uHTS. Runt-related transcription factor 1 (Homo sapiens) + Core-binding factor subunit beta …. Cerulean-Runt/Venus-CBFb-SMMHC FRET ratio 530/480, 1 h. inhibition, % at 20 µM. 220,000 compounds, 0.74% hits. AID 1434, 2008;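 active means mean inhibition across duplicate retests at 20 µM reaching about 50%, limit read from the data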;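 further: inhibitors lower the FRET ratio by blocking Runt binding to CBFb-SMMHC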
RUNX1 CBFb TR = inhibitors of RUNX1 Runt–CBFb binding, biochemical, TR-FRET. TR-FRET RUNX1 Runt domain-CBFb binding. shares compounds with Runt-CBFb FRET. 480 compounds, 20% hits. inhibition, % at 20 µM; in the data active means inhibition above about 40%
Numbers stand for hits; . = inactive; ? = inconclusive; / = not tested or not shown.

SMILES	M18AAP inhibitor	RBBP9 inhibitor	RanGTP-Imp inh	Runt-CBFb FRET	Hck-Nef inh	Runt-SMMHC FRET	RUNX1 CBFb TR
CC(C)OCCCn1c(=N)c(C(N)=S)cc2c(=O)n3ccccc3nc21	.	.	.	65	.	65	.
COc1ccc2nc(NC(=O)c3sc4nc(C)cc(C)c4c3N)sc2c1	.	.	.	65	.	.	.
CC(=O)c1ccc(OC(=O)CCc2ccccc2)cc1	.	/	.	/	/	/	/
COc1ccc(NC(=O)CSc2nnnn2C2CC3C=CC2C3)cc1 (stereo unspecified)	.	/	.	/	/	/	/
CCCOC(=O)C1=C(C)NC2=C(C(=O)CC(C)(C)C2)C1c1cccnc1 (stereo unspecified)	.	.	?	63	.	127	.
CN=c1scc(C)n1/N=C/c1cc(Br)c(O)c(Br)c1	.	.	.	.	.	.	/
O=C(O)C[C@@H]1C(=O)O[C@@H]2C(COC(=O)c3cc(O)c(O)c(O)c3)O[C@@H](OC(=O)c3cc(O)c(O)c(O)c3)[C@@H](OC(=O)c3cc(O)c(O)c4c3[C@H]1[C@H](O)C(=O)O4)[C@H]2OC(=O)c1cc(O)c(O)c(O)c1 (stereo partly specified)	/	/	/	51	102	.	49
CCCCn1c(N)c(N(CC(C)C)C(=O)c2cccc(S(=O)(=O)N3CCN(C)CC3)c2)c(=O)[nH]c1=O	/	/	.	/	/	/	/
N#C/C(=C\c1ccco1)C(=O)Nc1cccc2ncccc12	.	.	.	61	.	.	.
Cc1ccc(C(=O)c2sc3nsc(C)c3c2N)cc1	.	.	.	50	.	.	44
Cc1ccc(/C=C/C(=O)N2CCN(c3ccc(F)cc3)CC2)o1	.	.	.	51	.	.	.
CN(C(=O)c1ccoc1)c1ccc2ccccc2c1	.	/	.	/	/	/	/
COc1ccc(-c2nc3c(c(=O)c4ccccc4n3C)c(=O)n2Cc2ccccc2)cc1	.	.	.	53	.	.	61
Cc1c(Cl)cccc1NC(=O)CSc1nccn1C	.	/	/	/	/	/	/
CS(=O)(=O)c1sc2nc(-c3cccs3)cc(-c3ccccc3)c2c1N	.	.	.	54	.	85	.
CCOC(=O)C1=C(CNCCc2ccc(Cl)cc2)NC(=O)NC1c1ccc2c(c1)OCO2 (stereo unspecified)	.	.	.	65	.	.	.
O=C(CC1Sc2ccccc2NC1=O)OCc1cc(=O)oc2cc(O)ccc12 (stereo unspecified)	.	.	?	62	.	/	49
Cc1ccc(C)c(S(=O)(=O)N2CCC(c3nc4c(nnn4Cc4ccc5c(c4)OCCO5)c(=O)[nH]3)CC2)c1	.	/	.	/	/	/	/
CCOC(=O)c1ccc(N2CCOCC2)c(NC(=O)c2nccnc2C(=O)O)c1	.	/	.	/	/	/	/
COC(=O)c1c(NC(=O)CN2CCC3(O)CCCCC3C2c2ccccc2OC)sc(C)c1C (stereo unspecified)	.	.	.	.	.	.	/
Cc1ncc([N+](=O)[O-])n1CC(=O)Nc1ccc(F)cc1F	.	/	.	/	/	/	/
COc1ccc(CCNC(=O)C2CCN(S(=O)(=O)c3cccc4nsnc34)CC2)cc1OC	.	.	.	81	.	.	.
C=C(C)C(=O)Nc1cccc(C2=NOC3(C2)C[C@@H](C(N)=O)N(C(=O)CC(c2ccccc2)c2ccccc2)C3)c1 (stereo partly specified)	/	/	?	.	.	.	/
COC(=O)CC1C(=O)NC2CCCCC2N1C(=O)CCl (stereo unspecified)	.	.	.	51	.	.	.
Cc1cc(S(=O)(=O)NC2CC(C)(C)NC(C)(C)C2)c(Cl)cc1Cl	.	/	.	/	/	/	/
SMILES	M18AAP inhibitor	RBBP9 inhibitor	RanGTP-Imp inh	Runt-CBFb FRET	Hck-Nef inh	Runt-SMMHC FRET	RUNX1 CBFb TR
O=C(NCCCN1CCOCC1)C(=O)NCc1ccccc1	.	.	.	.	.	.	/
CC1(C)Cc2c(cnn2-c2cccc(F)c2)C(NC(=O)CSc2ccccn2)C1 (stereo unspecified)	.	/	.	/	/	/	/
NC(=O)c1cc(S(=O)(=O)Nc2ccccc2)cs1	.	/	.	/	/	/	/
Fc1ccc(-c2ccnc(=S)[nH]2)cc1	.	.	.	52	.	.	.
CCCS(=O)(=O)N1CCCC(C(=O)NCCCN(C)c2ccccc2)C1 (stereo unspecified)	.	.	.	57	.	.	.
Cc1ccc(C)c(NC(=S)NCCCN2CCOCC2)c1	.	.	.	.	.	.	/
CCOC(=O)c1cnc(-n2nc(C)cc2C)nc1Nc1ccc2c(c1)OCO2	/	/	/	73	/	.	.
CCCc1nnc(NC(=O)C2CCN(C(=O)c3ccco3)CC2)s1	.	/	.	/	/	/	/
CCOCCCn1c(=N)c(C(=O)NCc2ccc3c(c2)OCO3)cc2c(=O)n3ccccc3nc21	.	.	29	51	.	125	.
Cc1c(Cc2ccccc2)sc(/N=C/c2c(O)ccc3ccccc23)c1C(N)=O	42	.	120	105	.	63	.
CC(C)(C)C(=O)Nc1cc(NC(=O)C(C)(C)C)cc(C(=O)NNC(=O)c2ccncc2)c1	.	/	.	/	/	/	/
Cc1n[nH]c(=S)n1-c1ccccc1	.	.	.	.	.	.	/
CCOC(=O)c1sc(Nc2nc3c(F)cccc3s2)cc1C	.	.	.	98	.	148	.
CCc1noc(C)c1C(=O)N(CCC(C)C)c1c(N)n(Cc2ccccc2)c(=O)[nH]c1=O	/	/	.	/	/	/	/
O=C1C(Cl)=C(Nc2ccc3cn[nH]c3c2)C(=O)c2ccccc21	47	.	.	51	.	.	.
COc1ccccc1-n1cnnc1SCC(=O)Nc1cccc(S(N)(=O)=O)c1	.	/	.	/	/	/	/
COc1cc2c(c(OC)c1O)C(=O)CO2	.	.	.	.	.	.	/
O=C(CSc1ncnc2ccccc12)c1ccco1	.	.	?	59	.	116	42
CCOC(=O)c1c(/N=C/N(C)C)sc(/C=N/Nc2ccccc2)c1-c1ccc(Cl)cc1	.	.	.	58	.	119	.

Compound activity from PubChem BioAssay.
